According to ChEMBL document CHEMBL4251677, “Pentaminomycins A and B, Hydroxyarginine-Containing Cyclic Pentapeptides from Streptomyces sp. RK88-1441” (J Nat Prod, 2018):
Activity calls are given as the source filed them. The rule behind the calls is not given here. Starred links: 1 amine or outer side, 2 acyl side, 3 side chain; linkers in the order of their positions; H or OH if unused. Non-standard residues stand in square brackets, D forms with d. Residues, ends and D or L forms follow the SMILES beside them. X1 = N=C(N)N(O)CCC[C@H](N[*:1])C(=O)[*:2]

Assays:
[1] = tested on: HeLa; test: Cytotoxicity against human HeLa cells at 30 uM after 24 hrs by EZ-cytox dye based assay; type: cell-based
Procedure, shortened: (§1)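 Cells were seeded at 5.0 × 10^4 per well and grown 24 h, then exposed to compound for 24 h and washed with PBS. They were incubated 2 h in DMEM with EZ-Cytox reagent, and viability was read as water-soluble formazan optical density at 450 nm.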

[2] = tested on: 4T1; test: Cytotoxicity against mouse 4T1 cells at 30 uM after 24 hrs by EZ-cytox dye based assay; type: cell-based; conditions: 4t1, 24 h; procedure, shortened: as §1
[3] = tested on: B16-F0; test: Cytotoxicity against mouse B16F0 cells at 30 uM after 24 hrs by EZ-cytox dye based assay; type: cell-based; conditions: b16-f0, 24 h; procedure, shortened: as §1
[4] = tested on: B16-F10; test: Cytotoxicity against mouse B16F10 cells at 30 uM after 24 hrs by EZ-cytox dye based assay; type: cell-based; conditions: b16-f10, 24 h; procedure, shortened: as §1
[5] = tested on: B16-F10; test: Antimelanogenic activity in mouse B16F10 cells assessed as inhibition of alpha-MSH-stimulated melanin synthesis up to 10 uM measured after 24 hrs; type: functional, cell-based
Procedure, shortened: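 B16F10 cells (3.5 × 10^4 per well) were grown 24 h in phenol red-free complete DMEM at 37 °C, 5% CO2. They were then given α-MSH (200 nM) with compound at 0–10 μM for 24 h. Cells were PBS-washed, trypsin-EDTA detached and centrifuged. Melanin was read as absorbance at 405 nm; mean ± SD, n = 3.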

[6] = tested on: B16-F10; test: Antimelanogenic activity in mouse B16F10 cells assessed as inhibition of alpha-MSH-stimulated melanin synthesis by measuring reduction in TRP1 expression up to 10 uM measured after 24 hrs by Western blot analysis; type: functional, cell-based
Procedure, shortened: (§2)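 B16F10 cells at 1.0 × 10^5 cells/mL were preincubated 24 h, then exposed to α-MSH (100 nM) plus 5, 7.5 or 10 μM compound for 24 h. Cells were lysed in M-per buffer. Whole-cell protein was run on SDS-PAGE and blotted to nitrocellulose, probed with anti-TRP-1 or anti-TRP-2 antibodies, and detected by chemiluminescence on film.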

[7] = tested on: B16-F10; test: Antimelanogenic activity in mouse B16F10 cells assessed as inhibition of alpha-MSH-stimulated melanin synthesis by measuring reduction in TRP2 expression up to 10 uM measured after 24 hrs by Western blot analysis; type: functional, cell-based; procedure, shortened: as §2

## CC(C)C[C@H]1NC(=O)[C@H](CCCN(O)C(=N)N)NC(=O)[C@H](Cc2c[nH]c3ccccc23)NC(=O)[C@@H](C(C)C)NC(=O)[C@H](C(C)C)NC1=O
[1]
  Activity: Non-Toxic
[2]
  Activity: Non-Toxic
[3]
  Activity: Non-Toxic
[4]
  Activity: Non-Toxic
[5]
  inhibition: Active
[6]
  inhibition: Active
[7]
  inhibition: Active

## CC(C)C[C@@H]1NC(=O)[C@@H](CC(C)C)NC(=O)[C@H](CCCN(O)C(=N)N)NC(=O)[C@H](Cc2c[nH]c3ccccc23)NC(=O)[C@@H](C(C)C)NC1=O (cyclo(L[dV]W[X1][dL]))
[1]
  Activity: Non-Toxic
[2]
  Activity: Non-Toxic
[3]
  Activity: Non-Toxic
[4]
  Activity: Non-Toxic
